MrgX1 agonist: human MrgX1 receptor agonism, primary screen | MrgX1-HEK293 cells, Fluo-4 calcium fluorescence, agonist mode; stronger effect = higher value | B-score at 10 µM | Q96LB2 | hit rate 0.44% among 310,000 | AID 588627;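 active means calcium response B-score plate-corrected fluorescence ratio at least 3 library SD, with starting fluorescence B-score inside 5 SD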
Target sequence (Q96LB2 whole entry, looked up): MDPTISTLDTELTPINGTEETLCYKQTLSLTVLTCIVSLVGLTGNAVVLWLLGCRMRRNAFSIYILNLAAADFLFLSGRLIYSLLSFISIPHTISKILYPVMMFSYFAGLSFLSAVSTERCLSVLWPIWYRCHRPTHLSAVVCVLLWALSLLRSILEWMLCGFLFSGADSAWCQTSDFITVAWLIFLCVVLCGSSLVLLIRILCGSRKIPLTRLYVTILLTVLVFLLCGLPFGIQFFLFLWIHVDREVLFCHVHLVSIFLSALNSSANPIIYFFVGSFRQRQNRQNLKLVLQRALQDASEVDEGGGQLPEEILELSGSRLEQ
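Material – MrgX1-expressing HEK293 cells · Input – 15,000 cells seeded per well · Dosing – compound as first of three additions · Times – overnight seeding, then 1 h dark dye loading · Measured by – kinetic Fluo-4 NW fluorescence of intracellular calcium · Read-out – B-scored fluorescence response ratio · Benchmarks – positive and negative control wells on each plate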
MrgX1 PAM: human MrgX1 positive allosteric modulation, primary screen; B-score at 10 µM; MrgX1-HEK293, Fluo-4 calcium flux, FDSS; stronger effect = higher value; hit rate 0.63% among 310,000;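 active means plate-corrected calcium response at least 3 library SD above typical, normal starting fluorescence, not activating the receptor alone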;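 further: compound read alongside a low EC10 to EC30 dose of BAM8-22 agonist; peak minus trough fluorescence over baseline measured at the second addition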
MrgX1 antag: human MrgX1 receptor antagonism, primary screen; MRGX1-HEK293 calcium flux, Fluo-4, BAM8-22 antagonism; stronger effect = lower value; B-score at 10 µM; hit rate 1.3% among 310,000;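 active means calcium-response B-score plate-corrected more than 3 library SD below zero, starting fluorescence within 5 deviations, no agonist response on first addition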;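 further: peak minus trough fluorescence over baseline after final BAM8-22 challenge near maximal dose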
RGS4 inh: inhibitors of human RGS4; P49798; HEK293 M3R/RGS4 inducible, Fluo-4 calcium flux; stronger effect = higher value; triggered by carbachol at its EC20; B-score at 10 µM; hit rate 0.45% among 310,000; AID 463165;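 active means B-score, a plate-corrected calcium signal, over three deviations above library mean, with baseline fluorescence within five deviations of library mean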;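 further: RGS4 expression induced by doxycycline in cells with stable M3 receptor; B-score is computed from the integrated fluorescence ratio over baseline after carbachol; higher B-score means a larger calcium signal and so more RGS4 inhibition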
Target sequence (P49798 whole entry, looked up): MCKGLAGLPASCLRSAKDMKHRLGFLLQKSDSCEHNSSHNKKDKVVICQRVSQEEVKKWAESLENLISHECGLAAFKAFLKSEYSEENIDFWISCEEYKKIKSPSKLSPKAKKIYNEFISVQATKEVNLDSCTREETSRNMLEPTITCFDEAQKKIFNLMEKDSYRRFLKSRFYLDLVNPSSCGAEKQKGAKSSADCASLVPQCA
RGS4 pot: RGS4 potentiation or activation | HEK293 M3R/inducible RGS4, carbachol calcium flux Fluo4; stronger effect = lower value | B-score at 10 µM | hit rate 0.92% among 310,000 | AID 463111;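 active means B-score of the integrated calcium signal more than 4 SD below the library mean, with starting fluorescence not abnormally high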;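 further: negative B-score means reduced calcium response which marks RGS4 activation or potentiation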
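Reagent: ECmax carbachol challenge; Test system: M3R-expressing HEK293 line, RGS4 induced by doxycycline; Schedule: overnight RGS4 induction, 30 min dye load 37 °C, 20 min compound RT; Detection: calcium dye Fluo4 fluorescence; Read-out: Agonist-evoked peak-minus-minimum fluorescence over baseline, integrated ratio, B score.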
RGS4 block valid: validation of RGS4 inhibitors; shares compounds with RGS4 inh; HEK293 M3R/RGS4, carbachol calcium Fluo-4 fluorescence; carbachol added at its EC20; 0 = buffer wells, 100 = carbachol control; calcium response, % at 10 µM; hit rate 65% among 1,700; AID 492999;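 active means duplicate-averaged calcium response above the buffer-only control mean plus 5 SD of those controls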;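 further: integrated fluorescence ratio F max minus min over baseline F0; higher response in RGS4-induced cells means RGS4 inhibition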
M3R Ca ctr: checks RGS4 inhibitor effects in non-induced HEK293 M3R cells | AID 493000 | shares compounds with RGS4 inh | activity (percent), % at 10 µM | carbachol calcium Fluo-4; submaximal (EC20) carbachol stimulus; buffer wells 0%, carbachol control wells 100% | hit rate 20% among 1,900; call rule not given here;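 further: RGS4 induction absent so cells express M3R without RGS4; higher means more calcium signal and flags a non-specific hit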
M3R basal Ca ctr: second RGS4 inhibitor counter-screen in uninduced cells lacking carbachol | shares compounds with RGS4 inh | HEK293 M3R/RGS4 non-induced, Fluo-4 calcium, no carbachol; normalised: buffer wells 0%, carbachol wells 100% | AID 493001 | hit rate 22% among 1,900 | calcium response (agonist-mode artifact), % at 10 µM;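 active means duplicate-averaged calcium rise in uninduced cells above buffer wells' mean plus 5 SD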
Large screens that a line does not name were inactive (follow-up assays come after a bar, where shown). Rows were chosen to be rich in hits. Some 3.5% of all compounds tested hit in one or more screens of this group.

CCn1nc(NS(=O)(=O)c2ccc([N+](=O)[O-])cc2)c2cc3cccc(C)c3nc21	RGS4 inh 17 | RGS4 block valid 22% | M3R Ca ctr 37% | M3R basal Ca ctr inactive
CC(=O)c1c(C)oc2c1cc(NS(=O)(=O)c1ccc(C(=O)O)cc1)c1ccccc12	none | M3R Ca ctr inactive | M3R basal Ca ctr inactive
Cc1oc2cc3oc(=O)c(CCC(=O)NCc4ccccn4)c(C)c3cc2c1C	none
O=C1Nc2ccc(S(=O)(=O)N3CCCC3C(=O)O)c3cccc1c23 (stereo not drawn)	RGS4 inh 5.5 | RGS4 block valid inactive | M3R Ca ctr inactive | M3R basal Ca ctr inactive
c1ccc(-c2csc(Nc3ccccn3)n2)cc1	none | RGS4 block valid inactive | M3R Ca ctr inactive | M3R basal Ca ctr inactive
CC(=O)/C=C1/C(=O)Nc2ccccc21	RGS4 inh 18 | RGS4 block valid 34% | M3R Ca ctr 44% | M3R basal Ca ctr 26%
CC1C/C(=C/c2ccncc2)C(=O)/C(=C/c2ccncc2)C1 (stereo not drawn)	MrgX1 PAM 7.95, RGS4 inh 28.3 | RGS4 block valid 120.5% | M3R Ca ctr inactive | M3R basal Ca ctr 7.5%
CSCCC(NC(=O)c1ccco1)C(=O)Nc1ccc(C)c(S(=O)(=O)N2CCOCC2)c1 (stereo not drawn)	none
N#C/C(=C(/O)C(Cl)c1ccccc1)c1nc2ccccc2s1 (stereo not drawn)	RGS4 inh 5.1 | RGS4 block valid 6.5% | M3R Ca ctr inactive | M3R basal Ca ctr inactive
COC(=O)C1CCN(Cc2cc(=O)oc3cc(OC)ccc23)CC1	RGS4 inh 4.8 | RGS4 block valid 21% | M3R Ca ctr inactive | M3R basal Ca ctr inactive
CCN(Cc1ccccc1)C(=O)CSc1ncn[nH]1	none
O=C(NCc1ccco1)c1nc2c(nnn2Cc2cccc(Cl)c2)c(=O)[nH]1	RGS4 inh 8 | RGS4 block valid 22% | M3R Ca ctr inactive | M3R basal Ca ctr inactive
COc1cccc(NC(=O)Cn2cnc3sc(C)c(S(=O)(=O)N4CCCCC4)c3c2=O)c1	none
O=C(CCC1CCCN(C(=O)c2cccc(F)c2)C1)N1CCN(c2ccccn2)CC1 (stereo not drawn)	none
COc1ccc(C(=O)O)cc1NC(=S)NC(=O)c1ccc(-c2ccc(Cl)cc2)o1	RGS4 inh 4.8 (no result: MrgX1 agonist, MrgX1 PAM, MrgX1 antag) | RGS4 block valid inactive | M3R Ca ctr inactive | M3R basal Ca ctr inactive
O=C(O)c1ccc(/C=C/C(=O)c2ccc3c(c2)OCCCO3)cc1	RGS4 inh 14 | RGS4 block valid 47% | M3R Ca ctr inactive | M3R basal Ca ctr inactive
CCCn1nnc(NC(=O)c2ccc3c(c2)OCO3)n1	none
COc1ccc(/C=N/NC(=O)c2nnn(-c3nonc3N)c2-c2cccc(OC)c2)cc1	MrgX1 PAM 7.2 | M3R Ca ctr 30% | M3R basal Ca ctr 8.0%
CSCC[C@H](NC(=O)N1CCn2c1nc1ccccc12)C(=O)NCc1ccco1	none
CC(=O)N1N=C(c2ccc(C)cc2)OC1c1ccc(Br)cc1 (stereo not drawn)	none
Cc1ccsc1/C=N/NC(=O)c1sccc1C	none
Cc1cc(C(=O)Nc2nc3ccc(Cl)cc3s2)nn1C	RGS4 inh 5 | RGS4 block valid 10% | M3R Ca ctr inactive | M3R basal Ca ctr inactive
Cc1c(Br)c(C(F)(F)F)nn1CC(=O)NCc1ccccc1	none
CCc1sc(C(=O)Nc2cccnc2)cc1Br	none
Cc1cccc(/C=C/C(=O)c2ccc([N+](=O)[O-])o2)c1	RGS4 inh 7 | RGS4 block valid 20% | M3R Ca ctr inactive | M3R basal Ca ctr 8.5%
COC(=O)/C(=C/c1c[nH]c2ccccc12)[N+](=O)[O-]	MrgX1 agonist 34, RGS4 inh 21 | RGS4 block valid 18% | M3R Ca ctr 35% | M3R basal Ca ctr 20%
Cn1c2ccccc2c2cc(/C=N/NC(=O)c3cc(O)cc(O)c3)ccc21	RGS4 pot -7.2 | RGS4 block valid inactive | M3R Ca ctr inactive | M3R basal Ca ctr inactive
CC1(C)Cc2c(C#N)c(N3CCN(C(=O)c4ccccc4)CC3)nc(-c3ccco3)c2CS1	none (no result: RGS4 inh, RGS4 pot)
Cc1ccccc1C(=O)Nc1ccc2c(c1)nc(CCNC(=O)c1ccco1)n2C	none
Cc1ccc(/C=C2/C(=N)N3N=C(CC(=O)N4CCCC4)SC3=NC2=O)cc1	none
CCc1c(C)sc(NC(=O)c2ccccc2[N+](=O)[O-])c1C(N)=O	none
CCC(C(=O)NCCc1ccc(C)cc1)n1nc(C)c2c(C)n(-c3ccccc3)nc2c1=O (stereo not drawn)	none
O=C(COc1cccc(Br)c1)N/N=C/C(=O)c1ccccc1	RGS4 inh 4.7 | RGS4 block valid 8.0% | M3R Ca ctr inactive | M3R basal Ca ctr inactive
Nc1nc(N2CCN(c3ccc(Cl)cc3)CC2)n[nH]1	none
COc1cccc(N(CC(=O)NCCSCc2ccc(Cl)cc2)S(C)(=O)=O)c1	none
O=C(Nc1ccc2c(c1)OCCO2)c1cccnc1Oc1ccccc1	RGS4 inh 4.7 | RGS4 block valid 5.5% | M3R Ca ctr inactive | M3R basal Ca ctr inactive
COc1ccc(C(=O)CCS(=O)(=O)c2ccc(C)cc2)cc1OC	RGS4 inh 29 | RGS4 block valid 80% | M3R Ca ctr 58% | M3R basal Ca ctr 20%
CCOC(=O)c1cnc(SC)nc1Oc1cccc(NS(=O)(=O)c2ccc(C)cc2)c1	none
COc1ccc(OC)c(NC(=O)c2[nH]c(C)c(C(C)=O)c2C)c1	none
O=C(/C(=C/O)N=Nc1ccccc1)c1ccc(Cl)cc1	RGS4 inh 8.67 | RGS4 block valid 63.5% | M3R Ca ctr 78.5% | M3R basal Ca ctr inactive
Cc1ccccc1N=C1NC(=O)/C(=C/c2cccnc2)S1	none | M3R Ca ctr 46% | M3R basal Ca ctr inactive
CCOCCCNC(=O)CN1C(=O)COc2ccc(S(=O)(=O)N3CCC(C)CC3)cc21	none | RGS4 block valid inactive | M3R Ca ctr inactive | M3R basal Ca ctr inactive
COC(=O)c1c(NC(=O)CSc2nnc(-c3ccco3)n2C)sc(C)c1C	none
O=[N+]([O-])c1cc(-c2csc(NC(CO)c3nc4ccccc4n3CCOCCO)n2)ccc1Cl (stereo not drawn)	RGS4 inh 7.7 | RGS4 block valid 6.0% | M3R Ca ctr 40% | M3R basal Ca ctr inactive

Compound activity: PubChem BioAssay, Johns Hopkins Ion Channel Center
